Measured values from different studies.
Compare with care: the assays were run in different laboratories.
Target: Inhibitor of nuclear factor kappa-B kinase subunit epsilon (IKBKE, Homo sapiens, UniProt Q14164)
Read-out: enzyme activity
Sequence (Q14164 1-716, as in one of the studies): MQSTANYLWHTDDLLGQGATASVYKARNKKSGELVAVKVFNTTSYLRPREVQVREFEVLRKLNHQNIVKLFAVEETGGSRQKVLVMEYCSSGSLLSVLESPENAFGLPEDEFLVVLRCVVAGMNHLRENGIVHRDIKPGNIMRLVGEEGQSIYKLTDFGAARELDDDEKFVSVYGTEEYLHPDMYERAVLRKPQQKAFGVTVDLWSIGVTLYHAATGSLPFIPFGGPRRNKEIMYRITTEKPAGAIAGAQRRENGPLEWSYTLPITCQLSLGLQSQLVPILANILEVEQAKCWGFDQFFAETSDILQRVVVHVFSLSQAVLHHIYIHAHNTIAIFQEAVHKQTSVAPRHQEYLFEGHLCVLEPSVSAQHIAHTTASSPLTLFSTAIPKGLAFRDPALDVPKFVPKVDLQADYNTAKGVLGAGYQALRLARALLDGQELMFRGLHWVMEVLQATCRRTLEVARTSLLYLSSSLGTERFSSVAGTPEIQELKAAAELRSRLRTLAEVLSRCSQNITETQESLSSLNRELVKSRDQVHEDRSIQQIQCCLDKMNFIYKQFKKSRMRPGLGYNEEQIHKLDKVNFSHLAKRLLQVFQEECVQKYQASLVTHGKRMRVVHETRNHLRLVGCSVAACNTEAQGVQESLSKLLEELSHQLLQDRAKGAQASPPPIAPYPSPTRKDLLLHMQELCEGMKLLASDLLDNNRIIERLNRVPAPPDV

SMILES | assay | setting | remaining activity [%]
Clc1ccc(Nc2nnc(Cc3ccncc3)c3ccccc23)cc1 |  | 0.5 µM | 95.7
CC(C)(C)c1nc2c(s1)c1nc(N)ncc1c1ccc(NS(=O)(=O)c3c(F)cccc3F)c(F)c12 | inhibitor, radiometric | 1 µM | 90
O=C1Nc2ccc(Cl)cc2C1=Cc1cc(Cl)c(O)c(Cl)c1 |  | 0.5 µM | 94.7
Cc1nn(CC(F)(F)F)cc1Nc1ncc(C2CC2)c(NCCc2c[nH]cn2)n1 | inhibitor, radiometric | 1 µM | 95
CC(C)(O)[C@H]1CC[C@H](Nc2ccc3ncc(-c4cccc(C(F)(F)F)c4)n3n2)CC1 | inhibitor | 1 µM | 90.2
NS(=O)(=O)c1ccc(CNc2ccnc(Nc3cccc(CN4CCOCC4)c3)n2)cc1 | inhibitor, radiometric | 1 µM | 78
COc1cc(Cl)c(C(=O)N[C@@H](CN[C@H]2CC[C@@H](N)CC2)Cc2ccc(C#N)cc2)cc1-c1ccc(CN[C@H](C)c2ccc(C)cc2)o1 | inhibitor | 1 µM | 89
Oc1cccc(-c2nc(N3CCOCC3)c3oc4ncccc4c3n2)c1 | inhibitor | 10 µM | 85
COc1cc(Nc2cnc(C#N)c(O[C@H](C)CN(C)C)n2)ncc1-c1cnn(C)c1 | inhibitor, radiometric | 1 µM | 78
Brc1cnc(Nc2cccc(CN3CCOCC3)c2)nc1NCCc1c[nH]cn1 | inhibitor, radiometric | 1 µM | 36
Cc1sc(C(=O)NC2COC2)cc1-n1cc(NC(=O)Nc2c(F)cccc2Cl)cn1 | inhibitor | 10 µM | 116
Cc1nn(CC(F)(F)F)cc1Nc1ncc(Br)c(NCCc2cnc[nH]2)n1 | inhibitor, radiometric | 1 µM | 55
Nc1ncnc2occ(-c3ccc(NC(=O)Nc4cc(C(F)(F)F)ccc4F)cc3)c12 | inhibitor | 20 µM | 12
c1cc(CN2CCOCC2)cc(Nc2ncc(C3CC3)c(NCCc3c[nH]cn3)n2)c1 | inhibitor, radiometric | 1 µM | 55
O=C1NC(=O)c2cc(Nc3ccc(F)cc3)c(Nc3ccc(F)cc3)cc21 | inhibitor | 0.5 µM | 100
